In ChEMBL document CHEMBL1158182, “Antifungal activity of chalcones: a mechanistic study using various yeast strains” (Eur J Med Chem, 2008):
≈ marks a conversion by molar mass, not a printed value.

How the values were obtained:
Type in all cases: functional
[1] = tested on: Kluyveromyces lactis; assay: Antifungal activity against Kluyveromyces lactis 2-18B with MATalpha metA1 ura3 leu2 genotype by agar dilution method
In short: (§1)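 S. cerevisiae and K. lactis strains were tested by agar dilution on rich YPD agar at 30 °C. Compound stocks in 96% EtOH were added to the medium to give […]. Cells were suspended in water, serially diluted to 10^9–10^3 cells/ml, and plated with a metal replicator. MIC was read from growth.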

[2] = tested on: Kluyveromyces lactis; assay: Antifungal activity against Kluyveromyces lactis 2-19B with MATalpha ura lys arg genotype by agar dilution method; in short: as §1
[3] = tested on: Saccharomyces cerevisiae; assay: Antifungal activity against diploid Saccharomyces cerevisiae PV-3 by agar dilution method
In short: (§2)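 MICs by agar dilution on rich YPD medium. Compounds were added from 96% EtOH stocks to give final agar concentrations of 20 to 50 (units as printed in the source). Cells were suspended in water, serially diluted to 10^9, 10^7, 10^5 and 10^3 cells/ml, and spotted onto agar with a metal replicator. Incubation was at 37 °C for H. polymorpha and 30 °C for S. cerevisiae.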

[4] = tested on: Ogataea angusta; assay: Antifungal activity against Hansenula polymorpha AS1 with arg1 gsh2delta genotype by agar dilution method
In short: (§3)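 H. polymorpha strains were tested by agar dilution on rich YPD agar at 37 °C. Compound stocks in 96% EtOH were mixed into the medium to give […]. Cells were suspended in water, serially diluted to 10^9, 10^7, 10^5 and 10^3 cells/ml, and applied to the agar with a metal replicator. MIC was read from growth.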

[5] = tested on: Ogataea angusta; assay: Antifungal activity against Hansenula polymorpha AU05 with ade3 ura3 genotype by agar dilution method; in short: as §3
[6] = tested on: Saccharomyces cerevisiae; assay: Antifungal activity against haploid Saccharomyces cerevisiae FY4 by agar dilution method; in short: as §1
[7] = tested on: Ogataea angusta; assay: Antifungal activity against Hansenula polymorpha D22 with arg1/arg1 ade1/ADE1 leu2/leu2 URA3/ura3 CYS1/cys1 genotype by agar dilution method; in short: as §3
[8] = tested on: Saccharomyces cerevisiae; assay: Antifungal activity against diploid Saccharomyces cerevisiae 1a by agar dilution method; in short: as §1
[9] = tested on: Ogataea angusta; assay: Antifungal activity against Hansenula polymorpha M4 with met4 genotype by agar dilution method; in short: as §3
[10] = tested on: Kluyveromyces lactis; assay: Antifungal activity against Kluyveromyces lactis 1-6A with MATalpha uraA lys arg genotype by agar dilution method; in short: as §1
[11] = tested on: Ogataea angusta; assay: Antifungal activity against Hansenula polymorpha 2b with arg1 ade1 leu2 genotype by agar dilution method; in short: as §3
[12] = tested on: Ogataea angusta; assay: Antifungal activity against Hansenula polymorpha MC1 with met2 cys1 genotype by agar dilution method; in short: as §3
[13] = tested on: Saccharomyces cerevisiae; assay: Antifungal activity against haploid Saccharomyces cerevisiae YSH1171 by agar dilution method; in short: as §1
[14] = tested on: Saccharomyces cerevisiae; assay: Antifungal activity against haploid Saccharomyces cerevisiae 2180 by agar dilution method; in short: as §1
[15] = tested on: Ogataea angusta; assay: Antifungal activity against Hansenula polymorpha CD2 with ade1 leu2 cds2 genotype by agar dilution method; in short: as §3
[16] = tested on: Ogataea angusta; assay: Antifungal activity against Hansenula polymorpha CRD2 with leu2 CDR2 genotype by agar dilution method; in short: as §3
[17] = tested on: Saccharomyces cerevisiae; assay: Antifungal activity against haploid Saccharomyces cerevisiae Sigma 1278b by agar dilution method; in short: as §1
[18] = tested on: Saccharomyces cerevisiae; assay: Antifungal activity against haploid Saccharomyces cerevisiae 10560-6B by agar dilution method; in short: as §1
[19] = tested on: Ogataea angusta; assay: Antifungal activity against Hansenula polymorpha CD3 with ade1 leu2 cds3 genotype by agar dilution method; in short: as §3
[20] = tested on: Saccharomyces cerevisiae; assay: Antifungal activity against diploid Saccharomyces cerevisiae 29a by agar dilution method; in short: as §1
[21] = tested on: Ogataea angusta; assay: Antifungal activity against Hansenula polymorpha WT1 with ade1 ura3 genotype by agar dilution method; in short: as §3
[22] = tested on: Ogataea angusta; assay: Antifungal activity against Hansenula polymorpha M2 with met2 genotype by agar dilution method; in short: as §3
[23] = tested on: Ogataea angusta; assay: Antifungal activity against Hansenula polymorpha CTA1 with leu2 cat1 genotype by agar dilution method; in short: as §2
[24] = tested on: Ogataea angusta; assay: Antifungal activity against Hansenula polymorpha R3 with rgh3 genotype by agar dilution method; in short: as §3
[25] = tested on: Saccharomyces cerevisiae; assay: Antifungal activity against haploid Saccharomyces cerevisiae 1169 by agar dilution method; in short: as §1
[26] = tested on: Saccharomyces cerevisiae; assay: Antifungal activity against diploid Saccharomyces cerevisiae PV-2 by agar dilution method; in short: as §2
[27] = tested on: Ogataea angusta; assay: Antifungal activity against Hansenula polymorpha 2a with arg1 leu2 ura3 cys1 genotype by agar dilution method; in short: as §3
[28] = tested on: Saccharomyces cerevisiae; assay: Antifungal activity against haploid Saccharomyces cerevisiae 1S by agar dilution method; in short: as §1
[29] = tested on: Ogataea angusta; assay: Antifungal activity against Hansenula polymorpha CD1 with ade1 leu2 cds1 genotype by agar dilution method; in short: as §3
[30] = tested on: Saccharomyces cerevisiae; assay: Antifungal activity against haploid Saccharomyces cerevisiae D3C by agar dilution method; in short: as §2
[31] = tested on: Saccharomyces cerevisiae; assay: Antifungal activity against haploid Saccharomyces cerevisiae YSH1170 by agar dilution method; in short: as §1
[32] = tested on: Ogataea angusta; assay: Antifungal activity against Hansenula polymorpha WT2 with ade1 met6 genotype by agar dilution method; in short: as §3
[33] = tested on: Ogataea angusta; assay: Antifungal activity against Hansenula polymorpha WA1 with ade1 leu2 gsh1 genotype by agar dilution method; in short: as §2

Structure (SMILES)	MIC [1] [µg/mL]	MIC [2] [µg/mL]	MIC [4] [µg/mL]	MIC [5] [µg/mL]	MIC [6] [µg/mL]	MIC [7] [µg/mL]	MIC [8] [µg/mL]	MIC [9] [µg/mL]	MIC [10] [µg/mL]	MIC [11] [µg/mL]	MIC [12] [µg/mL]	MIC [13] [µg/mL]	MIC [14] [µg/mL]	MIC [15] [µg/mL]	MIC [16] [µg/mL]	MIC [17] [µg/mL]	MIC [18] [µg/mL]	MIC [19] [µg/mL]	MIC [20] [µg/mL]	MIC [21] [µg/mL]	further results
O=C(/C=C/c1cccc(O)c1)c1ccc(Cl)cc1	< 20	< 20	< 20	25 (≈ 96.6 µM)	18 (≈ 69.6 µM)	< 20	20 (≈ 77.3 µM)	25 (≈ 96.6 µM)	< 20	25 (≈ 96.6 µM)	< 20	18 (≈ 69.6 µM)	16 (≈ 61.8 µM)	< 20	< 20	15 (≈ 58 µM)	15 (≈ 58 µM)	< 20	25 (≈ 96.6 µM)	25 (≈ 96.6 µM)	MIC [3]: 15 µg/mL (≈ 58 µM); MIC [22]: 25 µg/mL (≈ 96.6 µM); MIC [23]: 25 µg/mL (≈ 96.6 µM); MIC [24]: < 20 µg/mL; MIC [25]: 20 µg/mL (≈ 77.3 µM); MIC [26]: 18 µg/mL (≈ 69.6 µM); MIC [27]: < 20 µg/mL; MIC [28]: 20 µg/mL (≈ 77.3 µM); MIC [29]: < 20 µg/mL; MIC [30]: 20 µg/mL (≈ 77.3 µM); MIC [31]: 15 µg/mL (≈ 58 µM); MIC [32]: < 20 µg/mL
O=C(/C=C/c1ccc(O)cc1)c1ccc(Cl)cc1	35 (≈ 135 µM)	35 (≈ 135 µM)	30 (≈ 116 µM)	> 40	> 40	> 40	35 (≈ 135 µM)	> 40	> 40	> 40	30 (≈ 116 µM)	> 40	> 40	> 40	40 (≈ 155 µM)	> 40	> 40	> 40	> 40	> 40	MIC [3]: 35 µg/mL (≈ 135 µM); MIC [33]: 30 µg/mL (≈ 116 µM); MIC [22]: > 40 µg/mL; MIC [24]: 40 µg/mL (≈ 155 µM); MIC [25]: > 40 µg/mL; MIC [26]: 35 µg/mL (≈ 135 µM); MIC [27]: 35 µg/mL (≈ 135 µM); MIC [28]: > 40 µg/mL; MIC [29]: > 40 µg/mL; MIC [31]: > 40 µg/mL; MIC [32]: > 40 µg/mL
Cc1ccc(/C=C/C(=O)c2ccc(Cl)cc2)cc1	> 40	> 40	> 40	> 40	> 40	> 40	> 40	> 40	> 40	> 40	> 40	> 40	> 40	> 40	> 40	> 40	> 40	> 40	> 40	> 40	MIC [22]: > 40 µg/mL; MIC [24]: > 40 µg/mL; MIC [25]: > 40 µg/mL; MIC [27]: > 40 µg/mL; MIC [28]: > 40 µg/mL; MIC [29]: > 40 µg/mL; MIC [31]: > 40 µg/mL; MIC [32]: > 40 µg/mL
O=C(/C=C/c1cccc(O)c1)c1ccccc1 [3-HYDROXY CHALCONE]	< 20	< 20	20 (≈ 89.2 µM)	35 (≈ 156 µM)	25 (≈ 111 µM)	25 (≈ 111 µM)	25 (≈ 111 µM)	30 (≈ 134 µM)	< 20	25 (≈ 111 µM)	20 (≈ 89.2 µM)	20 (≈ 89.2 µM)	25 (≈ 111 µM)	25 (≈ 111 µM)	20 (≈ 89.2 µM)	25 (≈ 111 µM)	25 (≈ 111 µM)	25 (≈ 111 µM)	25 (≈ 111 µM)	35 (≈ 156 µM)	MIC [3]: 25 µg/mL (≈ 111 µM); MIC [33]: < 20 µg/mL; MIC [22]: 25 µg/mL (≈ 111 µM); MIC [23]: 35 µg/mL (≈ 156 µM); MIC [24]: 20 µg/mL (≈ 89.2 µM); MIC [25]: 30 µg/mL (≈ 134 µM); MIC [26]: 25 µg/mL (≈ 111 µM); MIC [27]: 25 µg/mL (≈ 111 µM); MIC [28]: 25 µg/mL (≈ 111 µM); MIC [29]: 25 µg/mL (≈ 111 µM); MIC [30]: 25 µg/mL (≈ 111 µM); MIC [31]: 25 µg/mL (≈ 111 µM); MIC [32]: 25 µg/mL (≈ 111 µM)
COc1cc(/C=C/C(=O)c2ccc(Cl)cc2)ccc1O	> 40	> 40	> 40	> 40	> 40	> 40	> 40	> 40	> 40	> 40	> 40	> 40	> 40	> 40	> 40	> 40	> 40	> 40	> 40	> 40	MIC [22]: > 40 µg/mL; MIC [24]: > 40 µg/mL; MIC [25]: > 40 µg/mL; MIC [27]: > 40 µg/mL; MIC [28]: > 40 µg/mL; MIC [29]: > 40 µg/mL; MIC [31]: > 40 µg/mL; MIC [32]: > 40 µg/mL
COc1cccc(/C=C/C(=O)c2ccc(Cl)cc2)c1	> 40	> 40	> 40	> 40	> 40	> 40	> 40	> 40	> 40	> 40	> 40	> 40	> 40	> 40	> 40	> 40	> 40	> 40	> 40	> 40	MIC [22]: > 40 µg/mL; MIC [24]: > 40 µg/mL; MIC [25]: > 40 µg/mL; MIC [27]: > 40 µg/mL; MIC [28]: > 40 µg/mL; MIC [29]: > 40 µg/mL; MIC [31]: > 40 µg/mL; MIC [32]: > 40 µg/mL
O=C(/C=C/c1ccccc1)c1ccc(Cl)cc1	> 40	> 40	> 40	> 40	> 40	> 40	> 40	> 40	> 40	> 40	> 40	> 40	> 40	> 40	> 40	> 40	> 40	> 40	> 40	> 40	MIC [22]: > 40 µg/mL; MIC [24]: > 40 µg/mL; MIC [25]: > 40 µg/mL; MIC [27]: > 40 µg/mL; MIC [28]: > 40 µg/mL; MIC [29]: > 40 µg/mL; MIC [31]: > 40 µg/mL; MIC [32]: > 40 µg/mL
COc1ccc(/C=C/C(=O)c2ccccc2)cc1O	25 (≈ 98.3 µM)	25 (≈ 98.3 µM)	30 (≈ 118 µM)	> 40	> 40	> 40	> 40	> 40	25 (≈ 98.3 µM)	> 40	30 (≈ 118 µM)	> 40	> 40	> 40	> 40	> 40	> 40	> 40	> 40	> 40	MIC [33]: 30 µg/mL (≈ 118 µM); MIC [22]: > 40 µg/mL; MIC [24]: > 40 µg/mL; MIC [25]: > 40 µg/mL; MIC [27]: 30 µg/mL (≈ 118 µM); MIC [28]: > 40 µg/mL; MIC [29]: > 40 µg/mL; MIC [31]: 35 µg/mL (≈ 138 µM); MIC [32]: > 40 µg/mL
O=C(/C=C/c1ccc(O)c(O)c1)c1ccccc1	> 40	> 40	> 40	> 40	> 40	> 40	> 40	> 40	> 40	> 40	> 40	> 40	> 40	> 40	> 40	> 40	> 40	> 40	> 40	> 40	MIC [22]: > 40 µg/mL; MIC [24]: > 40 µg/mL; MIC [25]: > 40 µg/mL; MIC [27]: > 40 µg/mL; MIC [28]: > 40 µg/mL; MIC [29]: > 40 µg/mL; MIC [31]: > 40 µg/mL; MIC [32]: > 40 µg/mL
